Test results reported in ChEMBL document CHEMBL1140884, “Oligodeoxyribonucleotide-based antagonists for Toll-like receptors 7 and 9” (2009).
Calls of active or inactive are those of the source.

How the values were obtained:
PBMC [1] = experiment: Induction of IL12 secretion in human PBMC; assay type: functional, cell-based
In short: (§1)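 Human PBMCs (5×10^6/mL; 1×10^6 per well) were cultured 24 h with TLR9 agonist 5 µg/mL or TLR7/8 agonist 100 µg/mL, alone or with antagonist at 1:4. Compounds were dissolved in PBS. Supernatant cytokines were measured by Luminex human 25-plex bead assay. One representative donor of six.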

PBMC [2] = experiment: Induction of MIG secretion in human PBMC; assay type: functional, cell-based; in short: as §1
PBMC [3] = experiment: (§2) Induction of IP10 secretion in human PBMC; assay type: functional, cell-based; in short: as §1
PBMC [4] = experiment: Induction of MIP1beta secretion in human PBMC; assay type: functional, cell-based; in short: as §1
PBMC [5] = experiment: Induction of IFNalpha secretion in human PBMC; assay type: functional, cell-based; in short: as §1
[6] = biological target: Toll-like receptor 7 (Homo sapiens) (UniProt Q9NYK1); experiment: Agonist activity at TLR7/8 in human PBMC assessed as NF-kappaB activation at 100 ug/mL
Sequence of Toll-like receptor 7 (Homo sapiens) (Q9NYK1 whole entry, looked up): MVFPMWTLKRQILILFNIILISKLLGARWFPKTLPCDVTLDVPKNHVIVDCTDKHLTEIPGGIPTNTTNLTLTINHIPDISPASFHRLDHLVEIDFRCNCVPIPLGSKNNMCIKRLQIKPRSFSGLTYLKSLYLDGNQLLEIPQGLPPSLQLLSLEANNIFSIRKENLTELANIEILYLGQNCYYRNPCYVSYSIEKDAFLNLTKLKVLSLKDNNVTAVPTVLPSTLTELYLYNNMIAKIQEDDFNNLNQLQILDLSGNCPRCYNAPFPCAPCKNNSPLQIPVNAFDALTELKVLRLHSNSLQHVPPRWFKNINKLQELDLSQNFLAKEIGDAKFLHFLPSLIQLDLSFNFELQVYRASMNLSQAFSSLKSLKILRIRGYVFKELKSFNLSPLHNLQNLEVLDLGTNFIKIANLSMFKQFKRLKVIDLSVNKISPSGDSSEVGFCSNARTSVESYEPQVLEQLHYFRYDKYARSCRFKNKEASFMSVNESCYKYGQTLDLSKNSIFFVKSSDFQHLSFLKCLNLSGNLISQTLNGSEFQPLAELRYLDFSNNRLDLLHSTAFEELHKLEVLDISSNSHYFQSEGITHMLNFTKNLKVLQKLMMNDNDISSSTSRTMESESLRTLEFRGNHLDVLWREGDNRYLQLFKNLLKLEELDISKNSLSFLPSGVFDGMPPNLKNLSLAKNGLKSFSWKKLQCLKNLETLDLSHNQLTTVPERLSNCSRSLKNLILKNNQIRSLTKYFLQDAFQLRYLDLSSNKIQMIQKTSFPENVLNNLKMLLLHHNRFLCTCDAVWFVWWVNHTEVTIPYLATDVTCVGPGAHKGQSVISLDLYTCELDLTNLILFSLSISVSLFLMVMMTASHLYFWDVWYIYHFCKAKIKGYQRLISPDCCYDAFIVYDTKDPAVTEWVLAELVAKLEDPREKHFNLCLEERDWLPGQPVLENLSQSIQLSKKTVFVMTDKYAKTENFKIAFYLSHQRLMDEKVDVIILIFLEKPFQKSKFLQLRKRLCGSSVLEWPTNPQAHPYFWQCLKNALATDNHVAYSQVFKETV

PBMC [7] = experiment: Induction of IFN-gamma secretion in human PBMC; assay type: functional, cell-based; in short: as §1
PBMC [8] = experiment: Induction of TNFalpha secretion in human PBMC; assay type: functional, cell-based; in short: as §1
PBMC [9] = experiment: as §2; assay type: functional, cell-based; in short: as §1; remark: listed apart in the source
PBMC [10] = experiment: Induction of IL6 secretion in human PBMC; assay type: functional, cell-based; in short: as §1
PBMC [11] = experiment: Induction of MCP1 secretion in human PBMC; assay type: functional, cell-based; in short: as §1
Mus musculus [12] = experiment: Induction of IL6 secretion in C57BL/6 mouse at 20 mg/kg, sc; assay type: functional, organism-based; design: dose 20 mg/kg
In short: (§3)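 Female C57BL/6 mice, 6–8 weeks old (n=3), were injected sc with single compounds at 0.25 or 20 mg/kg. Serum was collected by retro-orbital bleed 2 h later and cytokines were measured by Luminex mouse 20-plex assay.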

Mus musculus [13] = experiment: Induction of cytokine MCP1 secretion in C57BL/6 mouse at 20 mg/kg, sc; assay type: functional, organism-based; design: dose 20 mg/kg; in short: as §3
Mus musculus [14] = experiment: Induction of IL12 secretion in C57BL/6 mouse at 20 mg/kg, sc; assay type: functional, organism-based; design: dose 20 mg/kg; in short: as §3
Mus musculus [15] = experiment: Induction of IL10 secretion in C57BL/6 mouse at 20 mg/kg, sc; assay type: functional, organism-based; design: dose 20 mg/kg; in short: as §3
[16] = biological target: T1, Toll-like receptor 9 (Mus musculus) (UniProt Q9EQU3); experiment: Antagonist activity at mouse TLR9 expressed in HEK293 cells assessed as inhibition of 5'-CTATCTGACGTTCTCTGT-3'-induced NF-kappaB activation by SEAP reporter gene assay; assay type: functional, cell-based
T1 sequence (whole entry): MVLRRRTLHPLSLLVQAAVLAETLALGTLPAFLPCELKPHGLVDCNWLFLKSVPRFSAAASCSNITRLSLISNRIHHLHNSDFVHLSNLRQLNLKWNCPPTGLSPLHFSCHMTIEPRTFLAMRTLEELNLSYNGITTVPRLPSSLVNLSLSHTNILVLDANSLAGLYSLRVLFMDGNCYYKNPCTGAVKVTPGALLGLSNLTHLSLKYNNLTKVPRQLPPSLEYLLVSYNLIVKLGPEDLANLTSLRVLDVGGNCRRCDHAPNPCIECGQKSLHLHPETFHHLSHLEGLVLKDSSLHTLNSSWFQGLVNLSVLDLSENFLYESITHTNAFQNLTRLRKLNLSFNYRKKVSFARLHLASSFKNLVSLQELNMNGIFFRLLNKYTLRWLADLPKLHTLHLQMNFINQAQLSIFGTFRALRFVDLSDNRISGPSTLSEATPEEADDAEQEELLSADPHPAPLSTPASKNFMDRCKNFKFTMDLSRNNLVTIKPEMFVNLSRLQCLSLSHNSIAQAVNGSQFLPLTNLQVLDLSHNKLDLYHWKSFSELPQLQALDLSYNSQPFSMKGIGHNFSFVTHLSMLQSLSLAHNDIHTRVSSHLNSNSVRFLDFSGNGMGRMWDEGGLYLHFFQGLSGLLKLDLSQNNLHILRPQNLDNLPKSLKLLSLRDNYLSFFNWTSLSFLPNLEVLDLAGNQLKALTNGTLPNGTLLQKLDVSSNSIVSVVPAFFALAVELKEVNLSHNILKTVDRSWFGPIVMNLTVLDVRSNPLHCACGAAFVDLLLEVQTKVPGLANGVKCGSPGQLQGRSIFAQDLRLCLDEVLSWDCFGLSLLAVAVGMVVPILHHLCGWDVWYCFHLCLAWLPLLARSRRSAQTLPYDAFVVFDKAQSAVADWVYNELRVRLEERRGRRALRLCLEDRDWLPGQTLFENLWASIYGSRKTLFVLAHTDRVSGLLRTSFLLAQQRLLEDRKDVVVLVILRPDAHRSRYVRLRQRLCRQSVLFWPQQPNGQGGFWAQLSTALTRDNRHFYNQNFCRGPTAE
In short: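 Mouse TLR9-HEK293 cells were transfected with a SEAP reporter for 6 h. They were then stimulated for 18 h with agonist (0.25 or 0.5 µg/mL) plus increasing antagonist concentrations or set agonist:antagonist ratios. Quanti-Blue read-out, reported as % NF-κB activity with agonist alone as 100%.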

Mus musculus [17] = experiment: Inhibition of 5-TCTGACRTTCT-X-TCTTRCAGTCT-3-induced IL12 production in C57BL/6 mouse at 20 mg/kg, sc up to 168 hrs; assay type: functional, organism-based; design: dose 20 mg/kg
In short: (§4)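 Female C57BL/6 mice, 6-8 weeks, n = 3, given antagonist 20 mg/kg sc. TLR9 agonist at 0.25 mg/kg sc at various intervals afterward; blood taken 2 h after agonist and serum IL-12 measured by sandwich ELISA. Representative of more than six independent experiments.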

Mus musculus [18] = experiment: Induction of cytokine KC secretion in C57BL/6 mouse at 20 mg/kg, sc; assay type: functional, organism-based; design: dose 20 mg/kg; in short: as §3
Mus musculus [19] = experiment: Inhibition of 5'-TCTGACRTTCT-X-TCTTRCAGTCT-3'-induced IL12 production in C57BL/6 mouse treated 6 hrs of induction and measured after 2 hrs at 2 mg/kg, sc; assay type: functional; details: C57BL/6, sc, route subcutaneous
In short: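 Mice received antagonist sc at a low or high dose, then TLR9 agonist sc 6 h later. Serum IL-12 was determined 2 h after agonist administration.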

[20] = biological target: T1, Toll-like receptor 9 (Mus musculus); experiment: Agonist activity at mouse TLR9 expressed in HEK293 cells assessed as activation of NF-kappaB at 10 ug/mL by SEAP reporter gene assay; assay type: functional, cell-based
In short: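 HEK293 cells stably expressing mouse TLR9 were transiently transfected with a SEAP reporter for 6 h. Compounds were added at 10 µg/mL for 18 h. SEAP was read with Quanti-Blue substrate and expressed as fold change in NF-κB activity.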

Mus musculus [21] = species on record: Mus musculus; experiment: Inhibition of 5'-TCTGACRTTCT-X-TCTTRCAGTCT-3'-induced IL12 production in C57BL/6 mouse at 1:4 agonist to drug ratio by ELISA; assay type: functional, organism-based
In short: (§5)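 C57BL/6 mice (n=3) were given TLR9 agonist 0.25 mg/kg sc in the left flank and various antagonist doses sc in the right flank at the same time. Serum IL-12 was measured by sandwich ELISA 2 h after agonist.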

Mus musculus [22] = experiment: Induction of IP10 secretion in C57BL/6 mouse at 20 mg/kg, sc; assay type: functional, organism-based; design: dose 20 mg/kg; in short: as §3
Mus musculus [23] = species on record: Mus musculus; experiment: Inhibition of 5'-TCTGACRTTCT-X-TCTTRCAGTCT-3'-induced IL12 production in C57BL/6 mouse measured after 2 hrs of induction by ELISA; assay type: functional, organism-based; in short: as §5
Mus musculus [24] = experiment: Inhibition of 5-TCTGACRTTCT-X-TCTTRCAGTCT-3-induced IL12 production in C57BL/6 mouse at 20 mg/kg, sc up to 120 hrs; assay type: functional; details: C57BL/6, sc, route subcutaneous; in short: as §4
Mus musculus [25] = experiment: Inhibition of 5-TCTGACRTTCT-X-TCTTRCAGTCT-3-induced IL12 production in C57BL/6 mouse treated 6 hrs of induction and measured after 2 hrs at 20 mg/kg, sc; assay type: functional; details: C57BL/6, sc, route subcutaneous
Mus musculus [26] = experiment: Induction of cytokine MIG secretion in C57BL/6 mouse at 20 mg/kg, sc; assay type: functional, organism-based; design: dose 20 mg/kg; in short: as §3

Nc1ccn([C@@H]2O[C@H](COP(=O)(S)O[C@H]3[C@@H](O)[C@H](n4ccc(=O)[nH]c4=O)O[C@@H]3COP(=O)(S)O[C@H]3[C@@H](O)[C@H](n4ccc(=O)[nH]c4=O)O[C@@H]3COP(=O)(S)O[C@H]3[C@@H](O)[C@H](n4ccc5c(=O)[nH]c(N)nc54)O[C@@H]3COP(=O)(S)O[C@H]3[C@@H](O)[C@H](n4ccc(=O)[nH]c4=O)O[C@@H]3COP(=O)(S)O[C@H]3[C@@H](O)[C@H](n4ccc(N)nc4=O)O[C@@H]3COP(=O)(S)O[C@H]3[C@@H](O)[C@H](n4ccc5c(=O)[nH]c(N)nc54)O[C@@H]3COP(=O)(S)O[C@H]3[C@@H](O)[C@H](n4ccc(=O)[nH]c4=O)O[C@@H]3CO)[C@@H](OP(=O)(S)OC[C@H]3O[C@@H](n4ccc(=O)[nH]c4=O)[C@H](O)[C@@H]3OP(=O)(S)OC[C@H]3O[C@@H](n4ccc5c(=O)[nH]c(N)nc54)[C@H](O)[C@@H]3OP(=O)(S)OCC(O)COP(=O)(S)O[C@H]3[C@@H](O)[C@H](n4ccc5c(=O)[nH]c(N)nc54)O[C@@H]3COP(=O)(S)O[C@H]3[C@@H](O)[C@H](n4ccc(=O)[nH]c4=O)O[C@@H]3COP(=O)(S)O[C@H]3[C@@H](O)[C@H](n4ccc(N)nc4=O)O[C@@H]3COP(=O)(S)O[C@H]3[C@@H](O)[C@H](n4ccc(=O)[nH]c4=O)O[C@@H]3COP(=O)(S)O[C@H]3[C@@H](O)[C@H](n4ccc(=O)[nH]c4=O)O[C@@H]3COP(=O)(S)O[C@H]3[C@@H](O)[C@H](n4ccc5c(=O)[nH]c(N)nc54)O[C@@H]3COP(=O)(S)O[C@H]3[C@@H](O)[C@H](n4ccc(=O)[nH]c4=O)O[C@@H]3COP(=O)(S)O[C@H]3[C@@H](O)[C@H](n4ccc(N)nc4=O)O[C@@H]3COP(=O)(S)O[C@H]3[C@@H](O)[C@H](n4ccc5c(=O)[nH]c(N)nc54)O[C@@H]3COP(=O)(S)O[C@H]3[C@@H](O)[C@H](n4ccc(=O)[nH]c4=O)O[C@@H]3CO)[C@H]2O)c(=O)n1 (stereo partly specified)
active: Activity (PBMC [1]) | Activity (PBMC [2]) | Activity (PBMC [3]) | Activity (PBMC [4]) | Activity (PBMC [5]) | Activity [6] | Activity (PBMC [7]) | Activity (PBMC [8]) | Activity (PBMC [9]) | Activity (PBMC [10]) | Activity (PBMC [11])

CO[C@@H]1[C@H](OP(=O)(S)OC[C@H]2O[C@@H](n3ccc(N)nc3=O)C[C@@H]2OP(=O)(S)OC[C@H]2O[C@@H](n3cnc4c(=O)[nH]c(N)nc43)C[C@@H]2OP(=O)(S)OC[C@H]2O[C@@H](n3cc(C)c(=O)[nH]c3=O)C[C@@H]2OP(=O)(S)OC[C@H]2O[C@@H](n3cc(C)c(=O)[nH]c3=O)C[C@@H]2OP(=O)(S)OC[C@H]2O[C@@H](n3ccc(N)nc3=O)C[C@@H]2OP(=O)(S)OC[C@H]2O[C@@H](n3cc(C)c(=O)[nH]c3=O)C[C@@H]2OP(=O)(S)OC[C@H]2O[C@@H](n3ccc(N)nc3=O)C[C@@H]2OP(=O)(S)OC[C@H]2O[C@@H](n3cc(C)c(=O)[nH]c3=O)C[C@@H]2OP(=O)(S)OC[C@H]2O[C@@H](n3cnc4c(=O)[nH]c(N)nc43)C[C@@H]2OP(=O)(S)OC[C@H]2O[C@@H](n3cc(C)c(=O)[nH]c3=O)C[C@@H]2O)[C@@H](COP(=O)(S)O[C@H]2[C@@H](OC)[C@H](n3cnc4c(=O)[nH]c(N)nc43)O[C@@H]2COP(=O)(S)O[C@H]2C[C@H](n3cc(C)c(=O)[nH]c3=O)O[C@@H]2COP(=O)(S)O[C@H]2C[C@H](n3ccc(N)nc3=O)O[C@@H]2COP(=O)(S)O[C@H]2C[C@H](n3cc(C)c(=O)[nH]c3=O)O[C@@H]2COP(=O)(S)O[C@H]2C[C@H](n3cnc4c(N)ncnc43)O[C@@H]2COP(=O)(S)O[C@H]2C[C@H](n3cc(C)c(=O)[nH]c3=O)O[C@@H]2COP(=O)(S)O[C@@H]2C[C@@H](n3ccc(N)nc3=O)O[C@H]2CO)O[C@H]1n1cnc2c(N)ncnc21 (stereo partly specified)
active: Activity [16] Dose-dependent effect | Activity (Mus musculus [17]) | Activity (Mus musculus [21]) | Activity (Mus musculus [23]) Dose-dependent effect
inactive: Activity (Mus musculus [12]) | Activity (Mus musculus [13]) | Activity (Mus musculus [14]) | Activity (Mus musculus [15]) | Activity (Mus musculus [18]) | Activity [20] | Activity (Mus musculus [22]) | Activity (Mus musculus [26])
90%: inhibition in vivo at 20 mg/kg (Mus musculus [25])
50%: inhibition in vivo at 2 mg/kg (Mus musculus [19]) | inhibition in vivo at 20 mg/kg (Mus musculus [24])
